Results on 8 compounds are retold here after ChEMBL document CHEMBL4190393, “Specific Stereoisomeric Conformations Determine the Drug Potency of Cladosporin Scaffold against Malarial Parasite” (J Med Chem, 2018).

In experiment [1] the target is Lysine--tRNA ligase (Plasmodium falciparum (isolate 3D7)) (UniProt Q8IDJ8). In words: Binding affinity to Plasmodium falciparum KRS expressed in Escherichia coli BL21 by thermal shift assay. A digest of the protocol: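 Protein thermal shift assay with PfKRS at 2 μM in the presence of L-lysine. Binding is reported as the shift in melting temperature (ΔTm, °C) of the enzyme when the compound is added.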
Lysine--tRNA ligase (Plasmodium falciparum (isolate 3D7)), sequence (Q8IDJ8 1-583): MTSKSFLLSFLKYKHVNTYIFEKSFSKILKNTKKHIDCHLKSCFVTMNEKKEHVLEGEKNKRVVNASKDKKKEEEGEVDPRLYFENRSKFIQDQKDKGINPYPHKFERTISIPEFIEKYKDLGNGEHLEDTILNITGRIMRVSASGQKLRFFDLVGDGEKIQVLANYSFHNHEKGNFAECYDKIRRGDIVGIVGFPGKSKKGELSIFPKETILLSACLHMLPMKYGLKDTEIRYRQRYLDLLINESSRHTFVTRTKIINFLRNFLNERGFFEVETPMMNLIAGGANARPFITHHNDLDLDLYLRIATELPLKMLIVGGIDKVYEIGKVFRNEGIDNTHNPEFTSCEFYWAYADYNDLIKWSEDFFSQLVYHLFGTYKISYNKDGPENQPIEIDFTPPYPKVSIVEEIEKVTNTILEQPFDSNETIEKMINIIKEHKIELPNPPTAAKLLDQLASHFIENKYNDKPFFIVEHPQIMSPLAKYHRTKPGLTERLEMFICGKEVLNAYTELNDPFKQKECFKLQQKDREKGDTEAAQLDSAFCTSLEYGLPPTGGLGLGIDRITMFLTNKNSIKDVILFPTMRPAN

The target in experiment [2] is T1, Lysine--tRNA ligase (Homo sapiens, UniProt Q15046). The experiment can be described thus: Binding affinity to human KRS expressed in Escherichia coli BL21 by thermal shift assay. A digest of the protocol: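 Protein thermal shift assay with Hs-KRS at 4 μM in the presence of L-lysine; binding read out as the shift in melting temperature (ΔTm, °C) produced by each ligand.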
Target sequence in this assay (Q15046 2-597 limits assumed): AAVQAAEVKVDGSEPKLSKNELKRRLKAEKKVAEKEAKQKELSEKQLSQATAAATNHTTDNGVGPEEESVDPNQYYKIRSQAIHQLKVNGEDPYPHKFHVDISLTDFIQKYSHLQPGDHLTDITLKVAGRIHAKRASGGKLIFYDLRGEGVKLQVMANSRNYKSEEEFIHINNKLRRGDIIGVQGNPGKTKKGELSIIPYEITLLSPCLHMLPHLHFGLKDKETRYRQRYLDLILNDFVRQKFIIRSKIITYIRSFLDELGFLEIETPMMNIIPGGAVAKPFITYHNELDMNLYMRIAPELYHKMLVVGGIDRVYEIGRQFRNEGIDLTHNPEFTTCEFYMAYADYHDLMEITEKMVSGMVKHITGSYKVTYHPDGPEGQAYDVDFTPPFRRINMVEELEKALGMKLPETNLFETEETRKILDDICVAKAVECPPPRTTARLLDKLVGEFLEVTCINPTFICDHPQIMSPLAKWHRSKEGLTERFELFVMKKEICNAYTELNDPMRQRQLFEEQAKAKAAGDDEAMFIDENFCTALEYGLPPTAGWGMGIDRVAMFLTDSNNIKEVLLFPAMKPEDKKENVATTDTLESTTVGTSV

The target in experiment [3] is Lysine--tRNA ligase (Plasmodium falciparum (isolate 3D7), UniProt Q8IDJ8). The experiment can be described thus: Inhibition of Plasmodium falciparum KRS expressed in Escherichia coli BL21 using tRNA(Lys) as substrate after 45 mins in presence of L-lysine by AMP-GLO assay.
Lysine--tRNA ligase (Plasmodium falciparum (isolate 3D7), UniProt Q8IDJ8), sequence (Q8IDJ8 whole entry): as the sequence (Q8IDJ8 1-583) above
Experiment [4] has as its target T1, Lysine--tRNA ligase. The experiment can be described thus: Inhibition of human KRS expressed in Escherichia coli BL21 using tRNA(Lys) as substrate after 1 hr in presence of L-lysine by AMP-GLO assay.
Target sequence in this assay (Q15046 whole entry): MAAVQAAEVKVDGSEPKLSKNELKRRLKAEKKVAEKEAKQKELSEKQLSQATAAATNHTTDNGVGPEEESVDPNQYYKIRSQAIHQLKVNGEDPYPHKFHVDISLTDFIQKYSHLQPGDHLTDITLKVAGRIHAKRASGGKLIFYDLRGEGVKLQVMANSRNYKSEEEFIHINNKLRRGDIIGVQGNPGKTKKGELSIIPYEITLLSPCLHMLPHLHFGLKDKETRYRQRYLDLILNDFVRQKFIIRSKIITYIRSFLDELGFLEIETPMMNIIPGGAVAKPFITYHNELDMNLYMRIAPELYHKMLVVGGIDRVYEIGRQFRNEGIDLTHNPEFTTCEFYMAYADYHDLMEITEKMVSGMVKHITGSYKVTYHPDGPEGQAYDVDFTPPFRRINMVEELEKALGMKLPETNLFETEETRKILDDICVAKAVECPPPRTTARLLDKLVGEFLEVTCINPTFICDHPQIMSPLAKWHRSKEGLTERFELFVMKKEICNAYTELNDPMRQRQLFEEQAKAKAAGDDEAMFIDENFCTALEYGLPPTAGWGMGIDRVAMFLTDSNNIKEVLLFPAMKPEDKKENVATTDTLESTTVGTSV
The subject of the next experiment is Plasmodium falciparum. The experiment can be described thus: Antiparasitic activity against Plasmodium falciparum 3D7 infected in human erythrocytes after 48 hrs by SYBR green-1 staining based assay. Type of experiment: functional, organism-based. The following applies: 3D7, 48 h.
The nature of experiment [5]: Selectivity ratio of IC50 for human KRS to IC50 for Plasmodium falciparum KRS.

Some results are limits rather than exact numbers.

A word on the ΔTm: it is the shift of the melting midpoint relative to a reference. One may read the IC50 as the concentration needed to halve the response being measured. The EC50 is the concentration giving half of the maximal effect. A lower EC50 goes with a more potent agent. `C[C@H]1CCC[C@@H](C[C@H]2Cc3cc(O)cc(O)c3C(=O)O2)O1`: the figures for the ΔTm (in experiment [1]; on Lysine--tRNA ligase [2]) were 15.6 °C and 0.1 °C, respectively. In addition, the IC50 on Lysine--tRNA ligase [3] is 5.8 µM; at Lysine--tRNA ligase [4] it was over 100 µM. In addition, the response with Plasmodium falciparum was half-maximal at 1.1 µM (EC50).

As to `C[C@@H]1CCC[C@@H](C[C@H]2Cc3cc(O)cc(O)c3C(=O)O2)O1`, the ΔTm in experiment [1] amounted to 13.5 °C; at Lysine--tRNA ligase [2], 1.1 °C. The IC50 on Lysine--tRNA ligase [3] is 7.25 µM; on Lysine--tRNA ligase [4], over 100 µM. Moreover, a half-maximal effect in the experiment on Plasmodium falciparum (EC50) was put at 1.15 µM.

`C[C@H]1CCC[C@H](C[C@@H]2Cc3cc(O)cc(O)c3C(=O)O2)O1`: the ΔTm in experiment [1] was 14.3 °C; on Lysine--tRNA ligase [2] it was 0.5 °C. The IC50 on Lysine--tRNA ligase [3] is 4.64 µM; on Lysine--tRNA ligase [4], over 100 µM. Moreover, it took 1.6 µM to reach a half-maximal effect with Plasmodium falciparum (EC50).

Take `C[C@@H]1CCC[C@H](C[C@@H]2Cc3cc(O)cc(O)c3C(=O)O2)O1`: the ΔTm in experiment [1] turned out to be 11.8 °C; on Lysine--tRNA ligase [2], 0.3 °C. In addition, the figures for the IC50 at Lysine--tRNA ligase [3] and at Lysine--tRNA ligase [4] were 21.3 µM and over 100 µM, respectively. In the experiment on Plasmodium falciparum, this compound showed an EC50 of over 2 µM.

With `C[C@H]1CCC[C@@H](C[C@@H]2Cc3cc(O)cc(O)c3C(=O)O2)O1`, the results for the ΔTm (in experiment [1]; at Lysine--tRNA ligase [2]) were 11.4 °C and 1.1 °C, respectively. Further, the IC50 on Lysine--tRNA ligase [3] is 29 µM; at Lysine--tRNA ligase [4] it was over 100 µM. Besides, the EC50 in the experiment on Plasmodium falciparum was over 2 µM.

Consider `C[C@H]1CCC[C@H](C[C@H]2Cc3cc(O)cc(O)c3C(=O)O2)O1` [CLADOSPORIN], for which the figures for the thermal shift (ΔTm) (in experiment [1]; at Lysine--tRNA ligase [2]) were 17.3 °C and 1.3 °C, respectively. For the same compound, the IC50 on Lysine--tRNA ligase [3] is 0.12 µM; on Lysine--tRNA ligase [4], 105 µM. Moreover, the EC50 with Plasmodium falciparum is 0.04 µM. The Ratio IC50 in experiment [5] was found to be 840.

Take `C[C@@H]1CCC[C@H](C[C@H]2Cc3cc(O)cc(O)c3C(=O)O2)O1`: the values for the ΔTm (in experiment [1]; at Lysine--tRNA ligase [2]) were 16.2 °C and 1 °C, respectively. Besides, the values for the IC50 at Lysine--tRNA ligase [3] and at Lysine--tRNA ligase [4] were 0.29 µM and over 100 µM, respectively. This compound also yielded a concentration for a half-maximal effect (EC50) in the experiment with Plasmodium falciparum of 0.27 µM.

Consider `C[C@@H]1CCC[C@@H](C[C@@H]2Cc3cc(O)cc(O)c3C(=O)O2)O1`, for which the ΔTm in experiment [1] is 7.9 °C; on Lysine--tRNA ligase [2] it was -0.9 °C. Further, the half-maximal inhibitory concentration (IC50) is 50 µM at Lysine--tRNA ligase [3] and over 100 µM on Lysine--tRNA ligase [4]. The EC50 in the experiment with Plasmodium falciparum was over 2 µM.
